Reference: ChEMBL document CHEMBL1125449, “Substitution on the Phe3 aromatic ring in cyclic delta opioid receptor-selective dermorphin/deltorphin tetrapeptide analogues: electronic and lipophilic requirements for receptor affinity” (J Med Chem, 1992)
Positions of bridges follow the written chain, without caps; N, C: chain ends. Non-standard residues stand in square brackets, D forms with d. Residues, ends and D or L forms follow the SMILES beside them. Phe(4-NO2) = N[C@@H](Cc1ccc([N+](=O)[O-])cc1)C(=O)O; Phe(4-tBu) = CC(C)(C)c1ccc(C[C@H](N)C(=O)O)cc1; Phe(4-Cl) = N[C@@H](Cc1ccc(Cl)cc1)C(=O)O; Phe(3-F) = N[C@@H](Cc1cccc(F)c1)C(=O)O; Phe(4-F) = N[C@@H](Cc1ccc(F)cc1)C(=O)O; Phe(4-Me) = Cc1ccc(C[C@H](N)C(=O)O)cc1; Phe(2-F) = N[C@@H](Cc1ccccc1F)C(=O)O; mTyr = N[C@@H](Cc1cccc(O)c1)C(=O)O; Pen = CC(C)(S)[C@H](N)C(=O)O

How the values were obtained:
[1] = target: T1, Kappa-type opioid receptor (Cavia porcellus, UniProt P41144); assay: Compound was tested for the inhibition of [3H]- (U69,593) binding to Opioid receptor kappa 1 in guinea pig brain homogenates; format: tissue-based
T1 sequence (P41144 whole entry): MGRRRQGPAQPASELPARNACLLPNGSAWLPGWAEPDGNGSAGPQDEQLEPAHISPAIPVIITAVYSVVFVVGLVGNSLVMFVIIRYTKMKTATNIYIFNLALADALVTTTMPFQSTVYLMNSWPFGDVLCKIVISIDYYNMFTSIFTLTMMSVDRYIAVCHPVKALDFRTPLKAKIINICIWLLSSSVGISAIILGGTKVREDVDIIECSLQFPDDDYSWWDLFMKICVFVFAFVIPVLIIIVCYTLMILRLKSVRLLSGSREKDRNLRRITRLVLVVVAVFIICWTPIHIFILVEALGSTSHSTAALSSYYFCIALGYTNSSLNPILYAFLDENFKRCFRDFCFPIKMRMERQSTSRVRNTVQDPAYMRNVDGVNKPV

Mu-type opioid receptor [2] = target: T2, Mu-type opioid receptor (Cavia porcellus, UniProt P97266); assay: Compound was tested for the inhibition of [3H]- [D-Ala2, N-MePhe4, Gly5-ol]-enkephalin (DAMGO) binding to Opioid receptor mu 1 in guinea pig brain homogenates; format: tissue-based
T2 sequence (P97266 whole entry): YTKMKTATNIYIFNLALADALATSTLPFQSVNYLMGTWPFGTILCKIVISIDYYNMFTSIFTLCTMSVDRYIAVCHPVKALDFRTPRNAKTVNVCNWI

[3] = target: Opioid receptors; mu & delta (Homo sapiens) (UniProt P41143+P35372); assay: Ratio of binding affinity towards mu receptor to delta receptor.; format: protein assay
Sequence of Opioid receptors; mu & delta (Homo sapiens) (P35372 whole entry, looked up): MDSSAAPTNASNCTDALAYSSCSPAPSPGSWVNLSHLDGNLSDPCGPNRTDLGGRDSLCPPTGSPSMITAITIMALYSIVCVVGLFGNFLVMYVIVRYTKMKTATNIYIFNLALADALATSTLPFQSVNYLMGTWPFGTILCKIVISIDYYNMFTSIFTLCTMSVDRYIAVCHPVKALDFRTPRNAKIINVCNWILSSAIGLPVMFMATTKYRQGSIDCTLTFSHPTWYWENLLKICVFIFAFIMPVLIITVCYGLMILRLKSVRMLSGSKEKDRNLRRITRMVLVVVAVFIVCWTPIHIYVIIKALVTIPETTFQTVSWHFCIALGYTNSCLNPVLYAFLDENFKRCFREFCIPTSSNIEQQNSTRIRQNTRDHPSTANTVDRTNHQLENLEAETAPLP
Sequence of Opioid receptors; mu & delta (Homo sapiens) (P41143 whole entry, looked up): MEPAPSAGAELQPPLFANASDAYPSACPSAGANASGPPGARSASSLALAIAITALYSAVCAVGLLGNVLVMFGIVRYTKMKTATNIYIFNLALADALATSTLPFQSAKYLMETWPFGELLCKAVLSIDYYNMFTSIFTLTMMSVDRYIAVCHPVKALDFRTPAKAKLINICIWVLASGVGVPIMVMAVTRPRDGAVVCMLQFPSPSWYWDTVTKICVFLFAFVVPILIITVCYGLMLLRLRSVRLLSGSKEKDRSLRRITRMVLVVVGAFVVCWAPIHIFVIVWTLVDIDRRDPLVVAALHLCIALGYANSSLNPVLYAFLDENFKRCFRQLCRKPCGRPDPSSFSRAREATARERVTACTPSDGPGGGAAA

[4] = target: Mu-type opioid receptor (Cavia porcellus) (UniProt P97266); assay: Ratio of binding affinity towards opioid receptor mu to opioid receptor delta
Sequence of Mu-type opioid receptor (Cavia porcellus) (P97266 whole entry): as the sequence (P97266 whole entry) above

[5] = target: T1, Kappa-type opioid receptor; assay: Compound was tested for the inhibition of [3H]- (U69,593) binding to opioid receptor kappa in guinea pig brain homogenates; format: tissue-based
How it was run: (§1)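 Guinea pig brain membranes (washed, preincubated 37 °C 30 min to remove endogenous opioids) in 50 mM Tris pH 7.4. Test compound preincubated with membranes 15 min at 25 °C, then 0.9 nM [3H]U69,593 added and incubated 90 min at 25 °C. Nonspecific binding defined with 10 μM U69,593. Filtration, scintillation counting. 12 concentrations, triplicate. IC50 by regression; Ki from saturation-derived KD.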

Mu-type opioid receptor [6] = target: T2, Mu-type opioid receptor; assay: Compound was tested for the inhibition of [3H]- [D-Ala2, N-MePhe4, Gly5-ol]-enkephalin (DAMGO) binding to opioid receptor mu in guinea pig brain homogenates; format: tissue-based
How it was run: as §1, with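 “0.6” for “0.9”, “[3H]DAMGO” for “[3H]U69,593”, “75” for “90”, “5” for “10”, “DAMGO.” for “U69,593.”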

CC1(C)SSC[C@H](NC(=O)[C@@H](N)Cc2ccc(O)cc2)C(=O)N[C@@H](Cc2ccc(O)cc2)C(=O)N[C@@H]1C(=O)O (H-YCY[Pen]-OH; disulfide 2-4)
Ki [1]: > 10 µM
Ki (Mu-type opioid receptor [2]): 3.45 µM
Ratio [3]: 135

CC1(C)SSC[C@H](NC(=O)[C@@H](N)Cc2ccc(O)cc2)C(=O)N[C@@H](Cc2ccccc2F)C(=O)N[C@@H]1C(=O)O (H-YC[Phe(2-F)][Pen]-OH; disulfide 2-4)
Ratio [4]: 28.1
Ki [5]: > 10 µM
Ki (Mu-type opioid receptor [6]): 0.0919 µM

CC1(C)SSC[C@H](NC(=O)[C@@H](N)Cc2ccc(O)cc2)C(=O)N[C@@H](Cc2cccc(F)c2)C(=O)N[C@@H]1C(=O)O (H-YC[Phe(3-F)][Pen]-OH; disulfide 2-4)
Ratio [4]: 19.2
Ki [5]: > 10 µM
Ki (Mu-type opioid receptor [6]): 0.0555 µM

CC1(C)SSC[C@H](NC(=O)[C@@H](N)Cc2ccc(O)cc2)C(=O)N[C@@H](Cc2ccc(Cl)cc2)C(=O)N[C@@H]1C(=O)O (H-YC[Phe(4-Cl)][Pen]-OH; disulfide 2-4)
Ratio [4]: 334
Ki [5]: 10 µM
Ki (Mu-type opioid receptor [6]): 0.327 µM

CC1(C)SSC[C@H](NC(=O)[C@@H](N)Cc2ccc(O)cc2)C(=O)N[C@@H](Cc2ccc(F)cc2)C(=O)N[C@@H]1C(=O)O (H-YC[Phe(4-F)][Pen]-OH; disulfide 2-4)
Ki [1]: > 10 µM
Ki (Mu-type opioid receptor [2]): 0.161 µM
Ratio [3]: 146

Cc1ccc(C[C@@H]2NC(=O)[C@@H](NC(=O)[C@@H](N)Cc3ccc(O)cc3)CSSC(C)(C)[C@@H](C(=O)O)NC2=O)cc1 (H-YC[Phe(4-Me)][Pen]-OH; disulfide 2-4)
Ratio [4]: 325
Ki [5]: > 10 µM
Ki (Mu-type opioid receptor [6]): 1.75 µM

CC1(C)SSC[C@H](NC(=O)[C@@H](N)Cc2ccc(O)cc2)C(=O)N[C@@H](Cc2ccc([N+](=O)[O-])cc2)C(=O)N[C@@H]1C(=O)O (H-YC[Phe(4-NO2)][Pen]-OH; disulfide 2-4)
Ki [1]: > 10 µM
Ki (Mu-type opioid receptor [2]): 0.137 µM
Ratio [3]: 82.5

CC(C)(C)c1ccc(C[C@@H]2NC(=O)[C@@H](NC(=O)[C@@H](N)Cc3ccc(O)cc3)CSSC(C)(C)[C@@H](C(=O)O)NC2=O)cc1 (H-YC[Phe(4-tBu)][Pen]-OH; disulfide 2-4)
Ratio [4]: 270
Ki [1]: > 10 µM
Ki (Mu-type opioid receptor [2]): 10 µM
Ki [5]: > 10 µM
Ki (Mu-type opioid receptor [6]): 10 µM
Ratio [3]: 15

CC1(C)SSC[C@H](NC(=O)[C@@H](N)Cc2ccc(O)cc2)C(=O)N[C@@H](Cc2cccc(O)c2)C(=O)N[C@@H]1C(=O)O (H-YC[mTyr][Pen]-OH; disulfide 2-4)
Ratio [4]: 76.6
Ki [1]: > 10 µM
Ki (Mu-type opioid receptor [2]): 3.4 µM
Ki [5]: > 10 µM
Ki (Mu-type opioid receptor [6]): 0.712 µM
Ratio [3]: 22.3
